For series [1], the system named is Mus musculus. Kind of series: Anticonvulsant activity against intraperitoneal picrotoxin-induced seizure in Albino CF1 mouse at 300 mg/kg, ip after 4 hrs. It counts as functional, organism-based. Details: dose 300 mg/kg. An outline of the steps:
(§1)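 Mice received the test compound by intraperitoneal injection at 30, 100 or 300 mg/kg. They were then challenged with intraperitoneal picrotoxin and scored for anticonvulsant protection 0.5 h or 4 h after dosing. The value recorded is the lowest dose that protected half or more of the mice. A dash means no activity up to 300 mg/kg.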

The test system of series [2] is Mus musculus. Nature of the series: Anticonvulsant activity against subcutaneous strychnine-induced seizure in Albino CF1 mouse at 300 mg/kg, ip after 4 hrs. Details: dose 300 mg/kg. It counts as functional, organism-based. The method, boiled down:
(§2)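 Test compounds given i.p. to mice at 0.01 mL/g, at 30, 100 or 300 mg/kg. The seizure challenge followed at 0.5 h and at 4 h after dosing. The value recorded is the lowest dose that protected half or more of the mice. Where no activity was seen, the maximum dose given was 300 mg/kg.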

In series [3] the test system is Mus musculus. Kind of series: Anticonvulsant activity against intraperitoneal picrotoxin-induced seizure in Albino CF1 mouse at 300 mg/kg, ip after 0.5 hrs. Type of series: functional, organism-based. Details: dose 300 mg/kg. An outline of the steps: as §1
Series [4] has as its system Mus musculus. Kind of series: Anticonvulsant activity against subcutaneous pentylenetetrazole-induced seizure in Albino CF1 mouse at 300 mg/kg, ip after 0.5 hrs. Details: dose 300 mg/kg. It counts as functional, organism-based. An outline of the steps: as §2
In series [5] the test system is Mus musculus. Kind of series: Anticonvulsant activity against subcutaneous pentylenetetrazole-induced seizure in Albino CF1 mouse at 300 mg/kg, ip after 4 hrs. Type of series: functional, organism-based. Details: dose 300 mg/kg. An outline of the steps: as §2
For series [6], the system named is Mus musculus. Kind of series: Anticonvulsant activity in Albino CF1 mouse upto 300 mg/kg, ip in maximal electroshock seizure test. Details: dose 300 mg/kg. It counts as functional, organism-based. The method, boiled down:
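Mice dosed i.p. (0.01 mL/g) at 30, 100 and 300 mg/kg. Electroshock challenge run 30 min and 4 h after dosing.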

For series [7], the system named is Mus musculus. Nature of the series: Neurotoxicity in Albino CF1 mouse at 100 mg/kg, ip after 0.5 hrs by Rotarod test. To be noted: in vivo. Type of series: toxicity, organism-based. Also on record: dose 100 mg/kg, route intraperitoneal. An outline of the steps: (§3)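 Rotarod test in mice pre-trained to stay on the rod for two consecutive 90 s trials. Compounds given i.p. at 30, 100 or 300 mg/kg, with testing at 0.5 h and 4 h. Deficit was scored as failure to keep balance on the rod for 1 min in each of three trials. The value recorded is the lowest dose affecting half or more of the mice.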

In series [8] the test system is Mus musculus. Nature of the series: Neurotoxicity in Albino CF1 mouse at 300 mg/kg, ip after 4 hrs by Rotarod test. As to conditions: in vivo. Also on record: dose 300 mg/kg, route intraperitoneal. Type of series: toxicity, organism-based. The method, boiled down:
as §3

The test system of series [9] is Mus musculus. Nature of the series: Anticonvulsant activity against subcutaneous strychnine-induced seizure in Albino CF1 mouse at 300 mg/kg, ip after 0.5 hrs. It counts as functional, organism-based. Also on record: dose 300 mg/kg. An outline of the steps:
as §2

The test system of series [10] is Mus musculus. Kind of series: Neurotoxicity in Albino CF1 mouse at 300 mg/kg, ip after 0.5 hrs by Rotarod test. As to conditions: in vivo. Type of series: toxicity, organism-based. Details: dose 300 mg/kg, route intraperitoneal. An outline of the steps: as §3
Series [11] deals with Mus musculus. Kind of series: Anticonvulsant activity against intraperitoneal picrotoxin-induced seizure in Albino CF1 mouse at 100 mg/kg, ip after 4 hrs. It counts as functional, organism-based. Details: dose 100 mg/kg. An outline of the steps: as §1
Series [12] relates to Mus musculus. Kind of series: Anticonvulsant activity against subcutaneous strychnine-induced seizure in Albino CF1 mouse at 100 mg/kg, ip after 0.5 hrs. Details: dose 100 mg/kg. It counts as functional, organism-based. An outline of the steps:
as §2

Series [13] relates to Mus musculus. Nature of the series: Anticonvulsant activity against intraperitoneal picrotoxin-induced seizure in Albino CF1 mouse at 100 mg/kg, ip after 0.5 hrs. It counts as functional, organism-based. Details: dose 100 mg/kg. An outline of the steps:
as §1

Series [14] has as its system Mus musculus. Nature of the series: Anticonvulsant activity against subcutaneous strychnine-induced seizure in Albino CF1 mouse at 100 mg/kg, ip after 4 hrs. It counts as functional, organism-based. Details: dose 100 mg/kg. The method, boiled down:
as §2

Activity calls are given as the source filed them. No cut-off for these calls is given here.

`Cc1ccc(C)c(NC(=O)CCCN2C(=O)c3ccccc3C2=O)c1`: the result in the series on Mus musculus [1], in the series with Mus musculus [4], in the series with Mus musculus [5] and with Mus musculus [6] was inactive. For the same molecule, the outcome with Mus musculus [2], in the series with Mus musculus [3] and in the series on Mus musculus [9] was Active. Moreover, the result in the series on Mus musculus [7] and in the series with Mus musculus [8] was Active.
In the case of `O=C(CCCN1C(=O)c2ccccc2C1=O)N/N=C\c1ccccc1O`, the result with Mus musculus [1], in the series on Mus musculus [2], in the series with Mus musculus [4], in the series on Mus musculus [5], in the series with Mus musculus [6] and in the series with Mus musculus [9] was inactive. In addition, the result with Mus musculus [3] was Active. The Activity result with Mus musculus [10] and in the series on Mus musculus [8] was “Not Active” each time.
For the molecule `O=C(CCCN1C(=O)c2ccccc2C1=O)N/N=C\c1cccc([N+](=O)[O-])c1`, the outcome in the series on Mus musculus [1], in the series on Mus musculus [2], with Mus musculus [5], with Mus musculus [6] and with Mus musculus [9] was inactive. In addition, the result in the series on Mus musculus [3] and in the series on Mus musculus [4] was Active. Moreover, the Activity entry in the series on Mus musculus [10] and in the series on Mus musculus [8] was “Not Active” each time.
As for `O=C(CCCN1C(=O)c2ccccc2C1=O)Nc1ccccc1C(F)(F)F`, the outcome with Mus musculus [1], with Mus musculus [2], in the series with Mus musculus [4], in the series with Mus musculus [5] and in the series with Mus musculus [6] was inactive. In addition, the outcome in the series on Mus musculus [3] and with Mus musculus [9] was Active. In addition, the Activity entry is listed as “Not Active” in the series on Mus musculus [10] and “Active” with Mus musculus [8].
Turning to `O=C(CCCN1C(=O)c2ccccc2C1=O)Nc1cccc(F)c1`, the result in the series with Mus musculus [1], with Mus musculus [2], in the series on Mus musculus [3] and with Mus musculus [9] was Active. Besides, the outcome with Mus musculus [4], in the series on Mus musculus [5] and in the series with Mus musculus [6] was inactive. For the same molecule, the Activity entry is “Active” in the series with Mus musculus [10] and “Not Active” with Mus musculus [8].
On to `C/C(=N/NC(=O)CCCN1C(=O)c2ccccc2C1=O)c1cccc(N)c1`, for which the outcome in the series on Mus musculus [1], with Mus musculus [2], with Mus musculus [3], with Mus musculus [4], in the series with Mus musculus [5] and with Mus musculus [6] was inactive. For the same molecule, the result in the series on Mus musculus [9] was inactive. Besides, the Activity result in the series on Mus musculus [10] and with Mus musculus [8] was “Not Active” each time.
Turning to `C/C(=N/NC(=O)CCCN1C(=O)c2ccccc2C1=O)c1ccccc1`, the result in the series with Mus musculus [11], in the series with Mus musculus [12], in the series with Mus musculus [13] and in the series on Mus musculus [14] was Active. For the same molecule, the outcome in the series with Mus musculus [4], with Mus musculus [5] and in the series on Mus musculus [6] was inactive. Besides, the Activity entry in the series on Mus musculus [10] and in the series on Mus musculus [8] was “Not Active” in each case.
For `COc1cc(/C=N\NC(=O)CCCN2C(=O)c3ccccc3C2=O)ccc1O`, the result with Mus musculus [1], in the series with Mus musculus [2], in the series on Mus musculus [4], in the series on Mus musculus [5], with Mus musculus [6] and in the series on Mus musculus [9] was inactive. In the series on Mus musculus [3], the outcome was Active. Further, the Activity entry with Mus musculus [10] and with Mus musculus [8] was “Not Active” each time.
Regarding `C/C(=N/NC(=O)CCCN1C(=O)c2ccccc2C1=O)c1ccccc1O`, the result in the series with Mus musculus [1], in the series with Mus musculus [12], in the series with Mus musculus [13] and in the series on Mus musculus [14] was Active. Further, the result in the series on Mus musculus [4], in the series on Mus musculus [5] and in the series with Mus musculus [6] was inactive. Further, the Activity entry in the series with Mus musculus [10] and with Mus musculus [8] was “Not Active” each time.
Take `CCC1(C)CC(=O)NC1=O` (stereo not drawn) [ETHOSUXIMIDE]: the result with Mus musculus [1], with Mus musculus [2], with Mus musculus [3], in the series with Mus musculus [5], with Mus musculus [6] and in the series on Mus musculus [9] was inactive. Besides, in the series with Mus musculus [4], the outcome was Active. The Activity result in the series with Mus musculus [10] and in the series on Mus musculus [8] was “Not Active” in each case.
Regarding `O=C(CCCN1C(=O)c2ccccc2C1=O)NN=C(c1ccccc1)c1ccccc1`, the result with Mus musculus [1], in the series on Mus musculus [2], with Mus musculus [4], in the series with Mus musculus [5], with Mus musculus [6] and with Mus musculus [9] was inactive. Further, the outcome with Mus musculus [3] was Active. Moreover, the Activity result with Mus musculus [10] and in the series with Mus musculus [8] was “Not Active” in each case.
`CC/C(C)=N/NC(=O)CCCN1C(=O)c2ccccc2C1=O`: the outcome in the series on Mus musculus [1], in the series on Mus musculus [2], in the series on Mus musculus [4], with Mus musculus [5], with Mus musculus [6] and in the series on Mus musculus [9] was inactive. Moreover, in the series with Mus musculus [3], the result was Active. For the same molecule, the Activity entry in the series with Mus musculus [10] and with Mus musculus [8] was “Not Active” in each case.
With `Cc1ccc(NC(=O)CCCN2C(=O)c3ccccc3C2=O)cc1`, the outcome in the series with Mus musculus [1], in the series with Mus musculus [2], with Mus musculus [4], in the series with Mus musculus [5] and in the series with Mus musculus [6] was inactive. The outcome with Mus musculus [3] and in the series on Mus musculus [9] was Active. Moreover, the Activity result is recorded as “Not Active” in the series on Mus musculus [10] and “Active” in the series on Mus musculus [8].
On to `C/C(=N/NC(=O)CCCN1C(=O)c2ccccc2C1=O)c1ccc(O)cc1`, for which the outcome in the series on Mus musculus [1], in the series with Mus musculus [2], in the series on Mus musculus [4], in the series on Mus musculus [5] and in the series with Mus musculus [6] was inactive. In addition, the result with Mus musculus [12] and in the series on Mus musculus [13] was Active. Further, the Activity entry with Mus musculus [10] and in the series on Mus musculus [8] was “Not Active” each time.
Regarding `O=C(CCCN1C(=O)c2ccccc2C1=O)N/N=C\c1ccc([N+](=O)[O-])cc1`, the outcome in the series with Mus musculus [1], in the series with Mus musculus [2], in the series on Mus musculus [3], in the series on Mus musculus [4], with Mus musculus [5] and in the series on Mus musculus [6] was inactive. Further, the result in the series with Mus musculus [9] was inactive. The Activity result with Mus musculus [10] and in the series on Mus musculus [8] was “Not Active” in each case.
In the case of `O=C(CCCN1C(=O)c2ccccc2C1=O)Nc1ccccc1Br`, the outcome in the series on Mus musculus [1] and with Mus musculus [13] was Active. For the same molecule, the outcome in the series on Mus musculus [2], with Mus musculus [4], in the series on Mus musculus [5], in the series on Mus musculus [6] and in the series with Mus musculus [9] was inactive. Also, the Activity result in the series with Mus musculus [10] and in the series with Mus musculus [8] was “Not Active” in each case.
Regarding `C/C(=N/NC(=O)CCCN1C(=O)c2ccccc2C1=O)c1ccc([N+](=O)[O-])cc1`, the result in the series on Mus musculus [1], with Mus musculus [2], with Mus musculus [4], with Mus musculus [5] and in the series with Mus musculus [6] was inactive. Besides, the result in the series on Mus musculus [3] and in the series with Mus musculus [12] was Active. For the same molecule, the Activity result is “Active” with Mus musculus [10] and “Not Active” with Mus musculus [8].

The values are drawn from ChEMBL document CHEMBL1142874, “Design and synthesis of anticonvulsants from a combined phthalimide-GABA-anilide and hydrazone pharmacophore” (Eur J Med Chem, 2007).
